PP1 counter – PP1-alpha phosphatase inhibitors, primary screen, counter-screen for PP5 inhibitor project, biochemical, fluorescence, OMFP substrate, single point; Serine/threonine-protein phosphatase PP1-alpha catalytic subunit (Homo sapiens), P62136; purified PP1alpha; inhibition, % at 6.7 µM; actives 0.9% (n = 320,000);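 active = inhibition above the mean inhibition of all tested compounds plus 3 SD, computed separately for each screening campaign, cut at about 15% in these data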
Target sequence (P62136 whole entry, looked up): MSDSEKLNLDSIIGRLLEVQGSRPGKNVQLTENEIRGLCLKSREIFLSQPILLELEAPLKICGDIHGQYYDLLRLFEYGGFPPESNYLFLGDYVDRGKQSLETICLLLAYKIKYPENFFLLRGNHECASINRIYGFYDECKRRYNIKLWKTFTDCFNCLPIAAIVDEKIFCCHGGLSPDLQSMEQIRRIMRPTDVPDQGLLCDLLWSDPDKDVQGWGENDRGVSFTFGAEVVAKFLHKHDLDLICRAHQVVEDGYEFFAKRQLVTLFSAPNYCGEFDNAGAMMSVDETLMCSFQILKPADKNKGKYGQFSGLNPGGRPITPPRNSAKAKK
Myeloid diff 2 – induction of myeloid progenitor differentiation, primary screen, cell-based, flow cytometry, MLPCN library. ER-HoxA9 myeloid progenitors, lysozyme-GFP differentiation. calls only at 10 µM. actives 1% (n = 360,000). AID 624256, 2012;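 active = normalized GFP-positive differentiation at or above the plate's own cutoff, the solvent-only control mean plus 3 SD; inconclusive = no clear call, values can overlap the other calls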;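 note: cells exposed to compound for four days before flow analysis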
CTSL1 counter – Fasciola hepatica cathepsin L1 inhibitors, primary screen, counter-screen for PFM18AAP inhibitor project, biochemical, QFRET, fluorogenic peptide substrate; recombinant F. hepatica cathepsin L1, Z-Leu-Arg-MCA fluorescence; inhibition, % at 5.96 µM; actives 0.49% (n = 300,000);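 active = inhibition above the mean of all tested compounds plus 3 SD, set per screening campaign, cut at about 17% in these data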;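 note: 0% = plate median of test compound wells and 100% = 1 µM Z-Phe-Ala-diazomethylketone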
NadD block – inhibitors of S. aureus NadD, primary screen, biochemical, colorimetric, uHTS; Nicotinate-nucleotide adenylyltransferase NadD (Staphylococcus aureus N315); purified NadD enzyme, colorimetric absorbance read-out; inhibition, % at 20 µM; actives 0.78% (n = 360,000); in the data active = inhibition above about 26%
core dimer inh – inhibitors of HCV core protein dimerization, primary screen, biochemical, TR-FRET, high-throughput; TR-FRET GST/Flag-core106 dimerization, 1536-well; inhibition, % at 5 µM; actives 0.33% (n = 300,000); AID 1899, 2009;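 active = inhibition above the mean of all tested compounds plus 3 SD, set per screening campaign, cut at about 45% in these data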
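Test system: GST/Flag-tagged HCV core106 proteins; Medium: KF-containing HEPES buffer, pH 7.45, DTT, CHAPS, BSA; Times: compound-protein-antibody incubation 4 h at 22.5 °C; Detection: TR-FRET 671 and 617 nm emission; Benchmarks: wells lacking GST-core106 and wells with excess unlabelled core106.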
PP5 primary – PP5 phosphatase inhibitors, primary screen, biochemical, fluorescence. actives 0.18% (n = 320,000). inhibition, % at 6.7 µM. purified PP5c, OMFP substrate fluorescence. Serine/threonine-protein phosphatase 5 (Homo sapiens), P53041. AID 1987, 2009;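 active = inhibition above the campaign's mean inhibition across all tested compounds plus 3 SD, cut at about 9.5% in these data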;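 note: 0% = DMSO only and 100% = 100 µM cantharidin control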
* = called active by the depositor; i = inactive; ? = inconclusive; nt = no result shown; + = active, no number. Compounds with a hit are over-represented: about 3.1% of the library has one in this group of screens.

SMILES	PP1 counter	Myeloid diff 2	CTSL1 counter	NadD block	core dimer inh	PP5 primary
CCN1/C(=C/c2ccc3cc(C)ccc3[n+]2CC)Sc2cc(C)ccc21	nt	?	nt	24	nt	nt
COc1ccc(N2CCN(C(=O)c3ccc4c(c3)NC(=O)C(CSCc3ccc(C)cc3)N4)CC2)cc1 (centres undefined)	19*	nt	10	nt	64*	0
Cn1c(=O)c(C(=O)NNC(=O)c2ccccc2Cl)c(O)c2ccccc21	8	?	-1	5	0	-4
O=C1CCN(Cc2cccnc2)CCN1[C@H](CO)Cc1ccccc1	-8	i	-5	-4	9	2
O=C(N[C@@H](Cc1ccccc1)C(=O)CCl)OCc1ccccc1	0	i	69*	1	23	0
CC1=C(C(=O)N(C)C)CC(CC(=O)NCCc2ccccn2)C(=O)N1Cc1ccccc1 (centres undefined)	nt	i	nt	4	nt	nt
Cc1ccc(F)cc1NC(=O)COC(=O)C1CC2CCCC(C1)C2=O (centres undefined)	nt	i	nt	1	nt	nt
O=C(c1cccc(C(F)(F)F)c1)C1CCCN(C(=O)c2cc(C3CC3)[nH]n2)C1 (centres undefined)	-1	+	3	1	5	1
c1ccc(Oc2ccc(-c3ccn[nH]3)cc2)cc1	-3	i	2	-4	1	0
CCCN(C(=O)Cn1nc(C)c([N+](=O)[O-])c1C)c1c(N)n(Cc2ccccc2)c(=O)[nH]c1=O	-7	i	-1	-1	-1	-2
CN(CC(=O)Nc1sccc1C#N)C1CCCCC1	6	i	1	17	51*	0
COc1cccc(OC)c1NC(=O)c1nc2c(nnn2Cc2ccccc2Cl)c(=O)[nH]1	2	i	7	15	10	5
Cn1c(=NC(=O)c2ccc(S(=O)(=O)N3CCCc4ccccc43)cc2)sc2cc(S(C)(=O)=O)ccc21	-1	i	-8	14	0	1
N#CC1(NC(=O)COC(=O)Cc2c[nH]c3ccccc23)CCCCC1	nt	i	nt	0	nt	nt
O=C(Nc1ccc(F)cc1)C(CCc1ccccc1)N1CCN(C(=O)c2ccco2)CC1 (centres undefined)	nt	i	nt	nt	nt	nt
C#CCOCCOCCOCCNc1nc(N2CCN(C(=O)[C@H]([C@@H](C)CC)n3cc([C@@H](N)Cc4ccc(O)cc4)nn3)CC2)nc(N2CCN(C(=O)[C@H](CCCCN)n3cc([C@@H](N)CC(C)C)nn3)CC2)n1	0	nt	28*	nt	0	2
COC(=O)[C@H](Cc1c[nH]c2ccccc12)NC(=O)NCc1ccccc1	-2	i	-1	-1	-2	-2
S=C(Nc1ccc(Oc2ccccc2)cc1)NC1CCCCCC1	3	i	3	4	2	4
O=C(Nc1cc(Cl)ccc1-n1cncn1)c1ccc([N+](=O)[O-])s1	0	+	0	5	16	1
CCOc1cccc(=O)c2c(C)n(Cc3ccccc3)c(C)c12	14	i	-6	-5	50*	4
COc1ccc(-c2cc(C(=O)N3CCN(c4ccccc4O)CC3)c3ccccc3n2)cc1OC	0	i	0	7	11	6
CCOC(=O)/C(=C/C=C1\Sc2cc(OCC)c(OCC)cc2N1CC)C(C)=O	-7	+	3	-4	-20	3
COc1ccc(C(C)(C)C)cc1NC(=O)c1ccccc1-n1cnnn1	nt	i	nt	8	nt	nt
O=C(NCCC1=CCCCC1)C1CCN(S(=O)(=O)c2cccc(C(F)(F)F)c2)CC1	4	i	nt	-4	nt	5
Cc1cc(C)c2cc(C#N)c(N3CCCN(C(=O)c4cnccn4)CC3)nc2c1	-1	+	1	10	-1	0
SMILES	PP1 counter	Myeloid diff 2	CTSL1 counter	NadD block	core dimer inh	PP5 primary
O=C1C=CC(=O)c2c(O)c(CO)c(CO)c(O)c21	nt	nt	nt	77*	nt	nt
CCCNC(=O)CCCCn1c(=S)[nH]c2c([nH]c3ccc(OC)cc32)c1=O	6	i	0	5	2	-3
CC(C)C[C@H](NC(=O)N1CC(=O)Nc2ccccc21)C(=O)N[C@@H](Cc1ccccc1)C(=O)O	-7	i	-2	7	-1	4
Cc1cccc(C)c1-n1c(C)nn(CCOc2ccccc2)c1=O	-1	+	0	4	-6	-2
CN(CCc1ccccc1)C1CCCN(S(=O)(=O)CC(F)(F)F)C1 (centres undefined)	2	i	19*	-2	-15	1
CCC1=Nc2cc(C(=O)NCc3ccco3)ccc2Sc2ccc(Cl)cc21	10	?	-4	26	59*	2
O=C(NN(c1ccccc1)c1ccccc1)c1ccc([N+](=O)[O-])o1	-1	i	2	1	6	-2
O=C(OCc1ccc(Br)cc1)c1cccnc1	-1	i	0	-2	9	-5
NC(Cc1ccc(Cl)cc1)c1csc(NC(=O)NCCc2ccccc2)n1 (centres undefined)	nt	i	nt	5	nt	nt
CCN(CC)C(=O)C1c2ccccc2Oc2ccccc21	-6	+	1	-2	-5	-5
O=C(NC1CC1)C1CC(=O)N(c2cccc(Cl)c2)C1 (centres undefined)	-5	+	1	-4	-1	2
COc1ccc(-c2nnc(N3CCCCC3)c3ccccc23)cc1	-2	i	6	4	-4	2
COCCN(C(=O)CSc1nc2ccc(C)cc2[nH]1)c1c(N)n(Cc2ccccc2)c(=O)[nH]c1=O	-5	+	-1	10	-4	1
COc1ccccc1-c1cc(C(F)(F)F)n2ncc(C(=O)N3CCc4ccccc4C3)c2n1	5	i	1	-8	3	4
O=S(=O)(Nc1ccc2c3c(cccc13)CC2)c1ccc(F)cc1	0	i	0	-3	25	5
COCCn1c(SCC(=O)c2ccc3c(c2)OCCO3)nnc1C(C)C	-7	i	18*	-5	-7	1
Cc1nc(Cc2nnc(SCC(=O)N3CCN(c4ccc(F)cc4)CC3)o2)cs1	-2	i	nt	-2	nt	-1
O=C(NCC1CCCO1)c1cccs1 (centres undefined)	3	+	-2	1	-4	1
O=[N+]([O-])c1ccc(NCCOc2ccccc2Cl)nc1	-1	+	-1	-4	0	3
Cc1c(NC(=O)COC(=O)c2cc(-c3ccc(-c4ccccc4)cc3)nc3ccccc23)c(=O)n(-c2ccccc2)n1C	13	+	-1	50*	49*	4
